Measured values pooled from the literature.
Each line is one published result; the experiments were not run side by side. ≈ marks a conversion by molar mass, not a printed value.
CYP2B6: Cytochrome P450 2B6 (CYP2B6, Homo sapiens, UniProt P20813)

CC(C)[C@@H]1NC(=O)[C@@H](CCCCN)NC(=O)[C@H]([C@@H](C)O)NC(=O)[C@@H](CCCN)NC(=O)[C@H](Cc2ccccc2)NC(=O)[C@@H](Cc2ccccc2)NC1=O
haemolysis (haemolysis; human; 100 µM): < 10%

OCc1ccc(-c2nn(Cc3ccccc3)c3ccccc23)o1
IC50 (CYP2B6; enzyme activity, inhibitor; human, liver microsomes): 5.1 µM

CSc1ccccc1C(=O)NCCn1cc(C(=O)NCc2cccc(C)n2)c(=O)c2cc3c(cc21)OCO3
IC50 (CYP2B6; enzyme activity, inhibitor; human, liver microsomes; 20 min, without NADPH, with preincubation): > 100 µM

C[C@H]1Oc2cc(cnc2N)-c2c(nn(C)c2C#N)CN(C)C(=O)c2ccc(F)cc21
CL/F (male Sprague-Dawley rat, plasma; oral, 5 mg/kg, single dose): 50 mL/min/kg

CC(C)n1ncc2c(C(=O)NCC3(C)CNC3)cc(C3CC3)nc21
viability (HeLa; cell growth or viability, neutral red; 0.11 µM): 99.9%

Cc1cc(S(=O)(=O)N[C@]2(C)C[C@@H](N3CCN(CC4CCN(c5ccc6c(c5F)n(C)c(=O)n6C5CCC(=O)NC5=O)CC4)CC3)C2)ccc1Nc1ncc(C(F)(F)F)c(N2CCC[C@](C)(O)C2)n1 (some centres unmarked)
clearance (rat, plasma; intravenous, 2 mg/kg): 62 mL/min/kg

CSc1ccccc1C(=O)NCCn1cc(C(=O)NCc2cccc(C)n2)c(=O)c2cc3c(cc21)OC(F)(F)O3
IC50 (CYP2B6; enzyme activity, inhibitor; human, liver microsomes; 20 min, without NADPH, with preincubation): > 100 µM

Cc1cc(S(=O)(=O)NC2CC(N3CCN(CC4CCN(c5ccc(NC6CCC(=O)NC6=O)cc5C)CC4)CC3)C2)ccc1Nc1ncc(C(F)(F)F)c(N2CCC[C@](C)(O)C2)n1 (some centres unmarked)
clearance (rat, plasma; intravenous, 2 mg/kg): 26 mL/min/kg

c1ccc(Oc2ccc(Nc3ccc4ncc(OCC5CCNCC5)nc4c3)cc2)cc1
EC50 (HeLa; cell growth or viability, XTT; 7 days): 20.9 µM

CCCCCCCCCCCCCCCCCC(=O)O
CC50 (HeLa; cell growth or viability, MTT; 48 h): 90.6 µg/mL (≈ 318 µM)

CNS(=O)(=O)c1ccc(Nc2ncc(C(F)(F)F)c(N3CCC(C)(O)CC3)n2)c(C)c1
clearance (rat, plasma; intravenous, 2 mg/kg): 52 mL/min/kg

c1ccc(COc2ccc(Nc3ccc4ncc(OCC5CCNCC5)nc4c3)cc2)cc1
EC50 (HeLa; cell growth or viability, XTT; 7 days): > 30 µM

Cc1cc(S(=O)(=O)N[C@H]2CC[C@H](CN3CCN(c4ccc(C5CCC(=O)NC5=O)c(Cl)c4)CC3)CC2)ccc1Nc1ncc(C(F)(F)F)c(N2CCC[C@](C)(O)C2)n1 (some centres unmarked)
clearance (rat, plasma; intravenous, 2 mg/kg): 15 mL/min/kg

CC(C)[C@@H]1NC(=O)[C@@H](CCCNC(=N)N)NC(=O)[C@H](C)NC(=O)[C@@H](CCCN)NC(=O)[C@H](Cc2ccccc2)NC(=O)[C@@H](Cc2ccccc2)NC1=O
haemolysis (haemolysis; human; 100 µM): < 10%
